ChEMBL document CHEMBL4028892, “Discovery of a 1-Methyl-3,4-dihydronaphthalene-Based Sphingosine-1-Phosphate (S1P) Receptor Agonist Ceralifimod (ONO-4641). A S1P1 and S1P5 Selective Agonist for the Treatment of Autoimmune Diseases” (J Med Chem, 2017)
Active and inactive are the calls of the source. The calls are words filed in the database; no cut-off is given here.

What was measured:
[1] = Plasma concentration in unrestrained conscious cynomolgus monkey at 100 mg/kg, po measured at 24 hrs; assay type: ADME, organism-based, Macaca fascicularis
Summary of the method: (§1)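 Single oral dose of 1, 10 or 100 mg/kg to unrestrained conscious monkeys. Heart rate was followed from 4 to 24 h after dosing and its decrease expressed against the pretreatment value. Plasma concentration was sampled at 4 and 24 h.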

[2] = Oral bioavailability in cynomolgus monkey at 0.1 mg/kg by LC-MS/MS analysis; assay type: ADME, organism-based, Macaca fascicularis; conditions: in vivo
Summary of the method: (§2)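 Single intravenous or oral dose of 0.1 mg/kg to male Crl:CD(SD) rats and to monkeys. Values are means of three animals with SD.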

[3] = Cmax in Crl:CD(SD) rat at 0.1 mg/kg, po by LC-MS/MS analysis; assay type: ADME, organism-based; design: dose 0.1 mg/kg, route oral; conditions: in vivo; summary of the method: as §2
[4] = molecular target: T1, Sphingosine 1-phosphate receptor 5 (Homo sapiens, UniProt Q9H228); test: Displacement of [33P]-S1P from human S1P5 receptor expressed in CHO-K1 cells after 60 mins by scintillation counting method; assay type: cell-based
T1 sequence (Q9H228 whole entry): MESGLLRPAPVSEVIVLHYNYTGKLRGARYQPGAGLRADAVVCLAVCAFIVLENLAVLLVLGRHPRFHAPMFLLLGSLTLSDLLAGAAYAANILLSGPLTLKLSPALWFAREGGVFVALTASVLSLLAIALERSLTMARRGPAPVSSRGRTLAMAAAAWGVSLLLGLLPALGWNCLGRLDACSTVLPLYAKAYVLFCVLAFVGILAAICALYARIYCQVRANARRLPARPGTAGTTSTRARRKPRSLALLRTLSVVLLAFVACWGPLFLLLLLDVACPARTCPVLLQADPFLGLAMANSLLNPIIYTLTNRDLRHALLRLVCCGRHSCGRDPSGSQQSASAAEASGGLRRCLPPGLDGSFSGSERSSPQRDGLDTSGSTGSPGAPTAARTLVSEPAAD

[5] = molecular target: T2, Sphingosine 1-phosphate receptor 3 (Homo sapiens, UniProt Q99500); test: Agonist activity at human S1P3 receptor expressed in CHO-K1 cells assessed as increase in S1P-stimulated calcium influx preincubated for 5 mins followed by S1P stimulation measured every 3 secs by fluorescence method; assay type: cell-based
T2 sequence (Q99500 whole entry): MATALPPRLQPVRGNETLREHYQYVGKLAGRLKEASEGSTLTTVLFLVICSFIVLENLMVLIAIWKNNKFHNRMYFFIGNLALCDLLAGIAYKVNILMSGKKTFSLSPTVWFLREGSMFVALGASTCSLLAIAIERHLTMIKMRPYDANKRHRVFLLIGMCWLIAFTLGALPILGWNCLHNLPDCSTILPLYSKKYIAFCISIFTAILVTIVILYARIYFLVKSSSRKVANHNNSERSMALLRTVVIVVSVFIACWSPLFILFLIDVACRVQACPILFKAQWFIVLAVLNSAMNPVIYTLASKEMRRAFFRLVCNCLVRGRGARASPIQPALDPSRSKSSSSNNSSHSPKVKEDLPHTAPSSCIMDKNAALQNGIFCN

[6] = Total clearance in Crl:CD(SD) rat at 0.1 mg/kg, iv by LC-MS/MS analysis; assay type: ADME, organism-based; conditions: in vivo; summary of the method: as §2
[7] = system: Rattus norvegicus; test: Antiarthritic activity in bovine type 2 collagen-induced Lewis rat arthritis model at 0.1 mg/kg, po qd administered up to 27 days; assay type: functional, organism-based
Summary of the method: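 Female Lewis rats were immunised with bovine type II collagen in incomplete Freund's adjuvant on days 0 and 7. Compound (0.03 or 0.1 mg/kg) or 0.5% methylcellulose was given orally once daily, days 0–27. Paw oedema/erythema was scored. Groups: n = 9–10 treated/control, normal n = 5. Mean ± SE, Steel test.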

[8] = molecular target: Sphingosine 1-phosphate receptor 2 (Homo sapiens, UniProt O95136); test: Agonist activity at human S1P2 receptor expressed in CHO-K1 cells assessed as increase in S1P-stimulated calcium influx preincubated for 5 mins followed by S1P stimulation measured every 3 secs by fluorescence method; assay type: functional, cell-based
Sequence of Sphingosine 1-phosphate receptor 2 (O95136 whole entry): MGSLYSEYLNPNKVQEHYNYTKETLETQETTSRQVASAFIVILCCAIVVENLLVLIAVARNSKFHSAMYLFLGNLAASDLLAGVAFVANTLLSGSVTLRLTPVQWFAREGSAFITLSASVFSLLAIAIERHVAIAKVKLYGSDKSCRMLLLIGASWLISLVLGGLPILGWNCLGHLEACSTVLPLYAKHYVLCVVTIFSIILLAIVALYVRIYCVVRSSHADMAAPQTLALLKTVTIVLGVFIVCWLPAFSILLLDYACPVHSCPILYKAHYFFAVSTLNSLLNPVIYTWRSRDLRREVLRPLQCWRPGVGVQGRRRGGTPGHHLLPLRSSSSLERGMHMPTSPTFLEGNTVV

[9] = AUC (infinity) in cynomolgus monkey at 0.1 mg/kg, iv by LC-MS/MS analysis; assay type: ADME, organism-based, Macaca fascicularis; design: dose 0.1 mg/kg, time infinity, route intravenous; conditions: in vivo; summary of the method: as §2
[10] = system: Mus musculus; test: Decrease in peripheral lymphocyte levels in po dosed BALB/c mouse at 4 hrs by automated hematology analyzer; assay type: functional
Summary of the method: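 Compound given orally to 6-week-old male BALB/c mice. At 4 or 24 h, blood was taken from the abdominal aorta under ether anaesthesia and lymphocytes counted on an automated haematology analyser. Counts expressed as % of the vehicle-group mean; ED50 is the dose lowering counts to 50%. One experiment, five mice.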

[11] = molecular target: T1, Sphingosine 1-phosphate receptor 5; test: Agonist activity at human S1P5 receptor expressed in CHO-K1 cells assessed as inhibition of forskolin-stimulated cAMP accumulation after 30 mins by ELISA; assay type: functional, cell-based
[12] = Cmax in cynomolgus monkey at 0.1 mg/kg, po by LC-MS/MS analysis; assay type: ADME, organism-based, Macaca fascicularis; design: dose 0.1 mg/kg, route oral; conditions: in vivo; summary of the method: as §2
[13] = Half life in cynomolgus monkey at 0.1 mg/kg, iv by LC-MS/MS analysis; assay type: ADME, organism-based, Macaca fascicularis; conditions: in vivo; summary of the method: as §2
[14] = Plasma concentration in unrestrained conscious cynomolgus monkey at 1 mg/kg, po measured at 4 hrs; assay type: ADME, organism-based, Macaca fascicularis; summary of the method: as §1
[15] = molecular target: T2, Sphingosine 1-phosphate receptor 3; test: Displacement of [33P]-S1P from human S1P3 receptor expressed in CHO-K1 cells after 60 mins by scintillation counting method; assay type: cell-based
[16] = system: Cynomolgus monkey; test: Toxicity in unrestrained conscious cynomolgus monkey assessed as decrease in heart rate at 100 mg/kg, po administered as single dose measured after 4 to 24 hrs; assay type: organism-based, Macaca fascicularis; conditions: in vivo; summary of the method: as §1
[17] = Plasma concentration in unrestrained conscious cynomolgus monkey at 10 mg/kg, po measured at 4 hrs; assay type: ADME, organism-based, Macaca fascicularis; summary of the method: as §1
[18] = Oral bioavailability in Crl:CD(SD) rat at 0.1 mg/kg by LC-MS/MS analysis; assay type: ADME, organism-based; conditions: in vivo; summary of the method: as §2
[19] = Plasma concentration in unrestrained conscious cynomolgus monkey at 100 mg/kg, po measured at 4 hrs; assay type: ADME, organism-based, Macaca fascicularis; summary of the method: as §1
[20] = AUC (infinity) in cynomolgus monkey at 0.1 mg/kg, po by LC-MS/MS analysis; assay type: ADME, organism-based, Macaca fascicularis; design: dose 0.1 mg/kg, route oral, time infinity; conditions: in vivo; summary of the method: as §2
[21] = Half life in Crl:CD(SD) rat at 0.1 mg/kg, iv by LC-MS/MS analysis; assay type: ADME, organism-based; conditions: in vivo; summary of the method: as §2
[22] = molecular target: T3, Sphingosine 1-phosphate receptor 4 (Homo sapiens, UniProt O95977); test: Displacement of [33P]-S1P from human S1P4 receptor expressed in CHO-K1 cells after 60 mins by scintillation counting method; assay type: cell-based
T3 sequence (O95977 whole entry): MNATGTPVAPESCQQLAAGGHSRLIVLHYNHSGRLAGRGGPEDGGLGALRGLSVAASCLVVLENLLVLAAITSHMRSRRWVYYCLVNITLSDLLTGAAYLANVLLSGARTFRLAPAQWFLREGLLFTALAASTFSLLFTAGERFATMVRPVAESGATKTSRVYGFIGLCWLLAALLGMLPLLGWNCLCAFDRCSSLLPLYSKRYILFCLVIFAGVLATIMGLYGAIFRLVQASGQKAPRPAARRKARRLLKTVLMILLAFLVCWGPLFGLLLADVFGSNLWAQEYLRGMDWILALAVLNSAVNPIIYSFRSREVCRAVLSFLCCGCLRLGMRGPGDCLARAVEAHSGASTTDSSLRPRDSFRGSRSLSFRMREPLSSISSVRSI

[23] = species: Homo sapiens; test: Selectivity ratio of EC50 for human S1P3 receptor to EC50 for human S1P1 receptor
Summary of the method: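 Fura2 Ca2+ assay in CHO-K1 cells stably expressing human S1P1 or S1P3. Cells were loaded with 5 μM Fura2-AM in Ham's F12 (10% FBS, 20 mM HEPES pH 7.4, 2.5 mM probenecid) for 60 min at 37 °C, then washed. After a 30 s baseline, compound was added (0.1 nM–30 μM final, DMSO), then 100 nM S1P 5 min later. Ratio read every 3 s (ex 340/380, em 500 nm). Increase ratio (%) = B/A×100 against the DMSO-well S1P peak; EC50 taken from the concentration series; mean of ≥2 data points.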

[24] = molecular target: Sphingosine 1-phosphate receptor 1 (Rattus norvegicus, UniProt P48303); test: Displacement of [33P]-S1P from rat S1P1 receptor after 60 mins by scintillation counting method
Sequence of Sphingosine 1-phosphate receptor 1 (P48303 whole entry): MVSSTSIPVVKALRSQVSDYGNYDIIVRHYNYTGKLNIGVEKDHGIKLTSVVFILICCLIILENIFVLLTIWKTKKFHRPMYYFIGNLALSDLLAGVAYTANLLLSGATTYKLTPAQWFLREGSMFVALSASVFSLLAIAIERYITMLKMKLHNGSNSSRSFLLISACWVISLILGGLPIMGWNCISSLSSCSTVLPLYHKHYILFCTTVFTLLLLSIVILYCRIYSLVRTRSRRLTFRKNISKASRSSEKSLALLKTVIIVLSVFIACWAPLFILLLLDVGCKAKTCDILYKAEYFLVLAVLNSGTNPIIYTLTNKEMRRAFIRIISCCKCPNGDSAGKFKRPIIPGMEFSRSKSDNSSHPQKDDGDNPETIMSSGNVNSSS

[25] = Half life in Crl:CD(SD) rat at 0.1 mg/kg, po by LC-MS/MS analysis; assay type: ADME, organism-based; conditions: in vivo; summary of the method: as §2
[26] = AUC (infinity) in Crl:CD(SD) rat at 0.1 mg/kg, iv by LC-MS/MS analysis; assay type: ADME, organism-based; design: dose 0.1 mg/kg, time infinity, route intravenous; conditions: in vivo; summary of the method: as §2
[27] = system: Cynomolgus monkey; test: Decrease in peripheral lymphocyte levels in unrestrained conscious cynomolgus monkey at 0.01 to 0.03 mg/kg, po administered as single dose measured after 4 to 24 hrs by automated hematology analyzer; assay type: functional, organism-based; conditions: Macaca fascicularis
Summary of the method: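 Single oral doses of 0.01 and 0.03 mg/kg to monkeys. Peripheral lymphocyte counts were followed from 4 to 24 h after administration.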

[28] = Half life in cynomolgus monkey at 0.1 mg/kg, po by LC-MS/MS analysis; assay type: ADME, organism-based, Macaca fascicularis; conditions: in vivo; summary of the method: as §2

concentration at 24 h [1]: 11100 ng/mL | bioavailability [2]: 66.5% | Cmax [3]: 7.47 ng/mL | Ki [4]: 0.574 nM | EC50 [5]: > 30000 nM | clearance [6]: 5.63 mL/min/kg | EC50 [8]: > 30000 nM | AUC(0-inf) [9]: 1640 ng·h/mL | EC50 [11]: 0.33 nM | Cmax [12]: 28.4 ng/mL | half-life [13]: 30 h | concentration at 4 h [14]: 320 ng/mL | Ki [15]: > 5630 nM | concentration at 4 h [17]: 3570 ng/mL | bioavailability [18]: 75.9% | concentration at 4 h [19]: 13500 ng/mL | AUC(0-inf) [20]: 1090 ng·h/mL | half-life [21]: 16 h | Ki [22]: 28.8 nM | Ratio EC50 [23]: > 30000 | Ki [24]: 0.772 nM | half-life [25]: 17 h | AUC(0-inf) [26]: 302 ng·h/mL | half-life [28]: 29 h
Compound: CCCc1ccc(COc2ccc3c(c2)CCC(CN2CC(C(=O)O)C2)=C3C)c(OC)c1
Activity [7]: Active | ED50 [10]: 0.018 mg/kg | Activity [16]: Toxic | Activity [27]: Active
